Experiment: Toxicity liver stage against HepG2, at 10uM
Format: cell-based
Set-up: test concentration 10 uM, cell line HepG2-A16-CD81EGFP
Details: human, HepG2-A16-CD81EGFP cells; read-out: INHIBITION
Summary of the method: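 Uninfected HepG2-A16-CD81EGFP cells, 3 × 10^3 per well, 1536-well, plated on prespotted compound at 10 μM final, parasite-free screening media added to match infected plates; puromycin 10 μM positive, DMSO 0.5% negative; run in parallel with 48 h PbLuc assay at 37 °C, 5% CO2; viability by CellTiter-Glo luminescence, normalized to controls.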

Row | SMILES | cytotoxicity at 10 µM [%]
1 | FC(F)(F)c1ccc2nc([C@H]3CCN(C4CCOCC4)C3)[nH]c2c1 | 0.354
2 | COc1ccc(-c2c(C(C)C)nn3c(=N)c(C#N)n[nH]c23)cc1 | -12.2
3 | Cn1nc(C(=O)NCc2ccc(Cl)cc2)c2c1CCS(=O)(=O)C2 | 5.01
4 | Cc1nc(N2CCC(C)CC2)ncc1-c1cc(O)nc(N2CCCC2)n1 | 9.82
5 | Cn1nc(C(=O)NC2CCCCC2)cc1NC(=O)C1CC1 | -3.97
6 | Cc1nn(C)c(C)c1CN(C)S(=O)(=O)c1c(C)n[nH]c1C | -2.32
7 | Cc1cc(C)nc(N2CCCC(C)(c3[nH]ncc3C(=O)N(C)C)C2)n1 (stereo not drawn) | 7.42
8 | NCc1cnn(-c2ccccc2C(=O)NCc2ccccn2)c1 | -19.9
9 | O=C(NC1CC1)C1CCc2nnc(C3CC3)n21 (stereo not drawn) | 11.2
10 | CC(C)(C)C(=O)N1CCC2(CNS(=O)(=O)c3cnccc3O2)C1 (stereo not drawn) | 10.2
11 | Cc1cc(C)cc(OCCNC(=O)C(C)Sc2nncn2C)c1 (stereo not drawn) | -46.3
12 | CCc1ccc2c(c1)C(CCNC(=O)Cc1ccc(F)cc1)C(=O)N2 (stereo not drawn) | -44.3
13 | CS(=O)(=O)CCC(=O)Nc1nccn1Cc1ccccc1Cl | -5.98
14 | N#CC1COCCN1C(=O)c1ccc2cc[nH]c2c1 (stereo not drawn) | 7.75
15 | CCOc1nnc(CN2CCN(CCOC)CC2)s1 | -12.1
16 | CCc1ccc(N2CCC(NS(=O)(=O)N(CC)CC)CC2)cc1 | 0.243
17 | Cc1noc(C)c1CN(C)C(=O)NC(C)Cc1ccco1 (stereo not drawn) | 11.3
18 | CC1COCCN1C(=O)c1cnccn1 (stereo not drawn) | -4.36
19 | Cc1nn(C)c(Cl)c1C1CCCN1CC(=O)NC1CCCC1 (stereo not drawn) | -3.78
20 | CC(=O)c1cccc(NC(=O)CN2CCCC(C3OCCO3)C2)c1 (stereo not drawn) | -3.28
21 | CN(CC(=O)Nc1cccnc1)CC1CCCN1c1cccnn1 (stereo not drawn) | 2.66

Row | SMILES | cytotoxicity at 10 µM [%]
22 | CN(C1CCc2ccccc2C1)S(C)(=O)=O (stereo not drawn) | -3.78
23 | CCOCCOC(C)C(=O)NCc1cn2cc(Cl)ccc2n1 (stereo not drawn) | 8.82
24 | CC(C)(C)Cc1nnc(NCc2ccsc2)o1 | -5.36
25 | CCCc1cc(N2CCCC2Cn2nc(C)nc2C)n2ncnc2n1 (stereo not drawn) | -0.82
26 | Cn1cc(Br)cc(NC(=O)Cc2cccs2)c1=O | 2.14
27 | O=C(NCCNc1cnccn1)c1scnc1Cl | 8.11
28 | CN(CC(F)(F)F)C(=O)CNC(=O)N1CCCC(N(C)C)C1 (stereo not drawn) | -7.91
29 | Cc1cc(C(N)=O)c2c(Br)cccc2n1 | 1.09
30 | COC(=O)CN(C)Cc1cc(Br)cs1 | -2.45
31 | Cc1nc(NC(=O)OC(C)(C)C)sc1C#N | -10
32 | COc1cccc(C(O)CN2CCN(C(=O)c3ccsc3)CC2)c1 (stereo not drawn) | -48.1
33 | N#CCCCN1CCCC1Cc1ccccc1 (stereo not drawn) | -45.4
34 | O=C(CCc1ccc(F)cc1)NCc1ccnc(NC2CC2)c1 | -8.78
35 | CC1CN(Cc2cccc(C#N)c2)CCN1c1ccc2nncn2n1 (stereo not drawn) | 9.56
36 | CNC(=O)c1cnc(/C=C/c2cc(OC)c(OC)c(OC)c2)s1 | -15.5
37 | CN(Cc1ccc(C#N)cc1)Cc1noc(C(C)(C)C)n1 | -2.09
38 | Cc1cnn(CC(C)NCc2nc(-c3ccco3)no2)c1 (stereo not drawn) | -16
39 | CO[C@@H]1CO[C@@]2(CCCN(C(=O)C3CC=CC3)C2)C1 | -105
40 | CCN1CCC2(CC1)CC(CC(=O)N(C)C)c1ccc(F)cc12 (stereo not drawn) | -98.6
41 | O=C(C1CCOCC1)N1C[C@H]2CCC[C@@]2(COCc2ccccn2)C1 | -112
42 | Cn1nnc2c1CCN(S(C)(=O)=O)C2COCc1ccccc1 (stereo not drawn) | -100

Row | SMILES | cytotoxicity at 10 µM [%]
43 | O=C(c1cccs1)N1CCc2ncnc(C3CCOC3)c2CC1 (stereo not drawn) | -85.4
44 | CC(C)c1noc(-c2ccc(NCCCN3CCCC(O)C3)nc2)n1 (stereo not drawn) | -6.87
45 | O[C@@H]1CN(CC2CC2)CC[C@H]1N1CCN(c2ccccc2F)CC1 | -50.3
46 | CC1(C)CNC(=O)c2nc(CCN3CCC(O)CC3)[nH]c2C1 | -10.4
47 | CC1(C)CC(C(=O)N2CCC3(CCC(=O)N(C4CC4)C3)CC2)CCO1 (stereo not drawn) | 0.868
48 | Cc1cnc(-n2cnnc2)c(-c2cccc3c2CCNC3)c1 | 17.7
49 | CCc1nn(C)c(Cl)c1CN1CCCC2(CC1)CN(C)C(=O)O2 (stereo not drawn) | 5.63
50 | CCc1nc(N2CCN(c3ncccc3C#N)CC2)c2cnn(C)c2n1 | 10.8
51 | Cc1nc(C2CCCNC2)cc(N2CCc3nc(N)sc3C2)n1 (stereo not drawn) | -47.4
52 | CCCN1CCN(Cc2cccc(OC)c2)[C@H]2CS(=O)(=O)C[C@H]21 | -8.15
53 | CC[C@H](Nc1nc(C(C)C)nc2c1cnn2C)c1ccccc1 | -47.5
54 | Cc1c[nH]c(C(=O)N2CCn3nc(C(=O)NC4CC4)cc3C2)n1 | -2.66
55 | CCCC1(NC(=O)C(c2ccc(F)cc2)N(C)C)CC1 (stereo not drawn) | -37.1
56 | Cc1cc(C(F)(F)F)cc(N2C[C@@H](CN3CCOCC3)[C@@H](CO)C2)n1 | -6.02
57 | CCc1noc(CN(CC)C(=O)C2CC(=O)N(Cc3ccncc3)C2)n1 (stereo not drawn) | 18.2
58 | c1ccc2c(CC3CN(Cc4nccs4)CCO3)cccc2c1 (stereo not drawn) | 1.31
59 | CCc1nc2c(c(NC3CCC3)n1)CCN(C(=O)CO)CC2 | 5.42
60 | CCOCc1nc2c(c(NC(CC)c3cccnc3)n1)CCNCC2 (stereo not drawn) | -4.28
61 | Cn1cccc1C(=O)N1CCC2(CCCN(CC3CCC3)C2=O)C1 (stereo not drawn) | -2.6
62 | COc1ccc(C(=O)N2CCCCC2c2ccccn2)c(OC)n1 (stereo not drawn) | -0.649
63 | CCN(CC)C(=O)[C@@H]1C[C@@H](n2cc(-c3cccc(OC)c3)nn2)CN1 | -5.98

Row | SMILES | cytotoxicity at 10 µM [%]
64 | COC(=O)CCc1c(C)nc2cc(O)nn2c1C | -7.18
65 | CCN(C(=O)Nc1cccnc1OC)C1CC1 | -9.11
66 | CC(C)n1ncc2cc(NC(=O)N3CCC(N4CCCC4)C3)cnc21 (stereo not drawn) | -8.58
67 | CN(Cc1nc(C2CC2)no1)C1CCCN(c2cccnn2)C1 (stereo not drawn) | -6.62
68 | COCCC(=O)N1CCc2c(CNc3ncccn3)cncc2C1 | 9.05
69 | CCC(CN1CCCC1)NC(=O)C1(c2cccc(F)c2)CC1 (stereo not drawn) | -5.72
70 | OCC1CCC2(CC1)CN(Cc1ccccc1F)Cc1ccccc1O2 (stereo not drawn) | 3.68
71 | Cc1cccc(CN(Cc2ccc(C)o2)C2CC(C)(C)NC(C)(C)C2)n1 | -2.42
72 | CN(C)C(=O)[C@H]1C[C@H]2OCC[C@H]2N(Cc2ccc(F)cc2)C1 | -76.1
73 | Cc1cccc(CN2CCc3ncnc(-c4ccsc4)c3CC2)n1 | -78.2
74 | CC1c2ncc(CN3CCN(C)CC3)n2CCN1Cc1ccccn1 (stereo not drawn) | -0.23
75 | O=C(NC1CCC1)[C@@H]1CCO[C@@H]2CCN(CCc3ccccc3)C[C@H]21 | -7.24
76 | O=C(NCc1ccccc1)c1nc2c(o1)CN(C(=O)c1cccnc1)C2 | -76.9
77 | Cn1ccc(CN2CCCC23CCN(Cc2ccccc2F)CC3)n1 | -104
78 | O=C(N1CCOCC1)[C@@]12CCO[C@@H]1CCN(CC1CCCC1)C2 | -0.385
79 | CCOCC1CN(Cc2cnn(C)c2)Cc2c1cnn2CC (stereo not drawn) | -83.4
80 | Cc1cccc(CN2CCCC3(CCN(CC4CCCO4)CC3)C2)n1 (stereo not drawn) | -121
81 | Cn1ncc2c1CN(Cc1cccnc1)CC2COCC1CC1 (stereo not drawn) | -10.7
82 | COCCN1CCOCC2(C1)CN(C(=O)c1conc1C)CCO2 (stereo not drawn) | 7.1
83 | CN(C)c1ccc(CN2C[C@@H]3CC[C@H]2CN(C2CCOCC2)C3)cn1 | -3.62
